# Compounds with a hit are over-represented: about 4.6% of the library has one in this group of screens.
# GPR7 antagonist – antagonists of human GPR7 (neuropeptides B/W receptor 1); GPR7-expressing cells, fluorescence antagonist assay; AID 1861; inhibition, % at 4.4 µM; P48145; hit rate 1.1% among 290,000; in the data active = inhibition above about 16%, passing the limit was not always enough;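 note: cells stimulated with the agonist NPW; 0% = agonist with vehicle and 100% = vehicle without agonist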
# Target sequence (P48145 whole entry, looked up): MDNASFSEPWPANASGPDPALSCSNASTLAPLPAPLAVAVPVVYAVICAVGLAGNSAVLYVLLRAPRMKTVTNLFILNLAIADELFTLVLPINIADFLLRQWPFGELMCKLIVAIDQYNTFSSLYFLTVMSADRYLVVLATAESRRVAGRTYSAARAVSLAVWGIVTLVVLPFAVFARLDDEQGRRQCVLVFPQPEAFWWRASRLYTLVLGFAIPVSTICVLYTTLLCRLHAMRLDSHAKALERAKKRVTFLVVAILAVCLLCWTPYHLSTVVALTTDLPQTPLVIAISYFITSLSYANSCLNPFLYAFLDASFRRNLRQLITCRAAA
# TAAR1 antag – antagonists of human TAAR1; Q96RJ0; CHO RD-HGA16 TAAR1, Fluo-8 calcium fluorescence, antagonist; inhibition, % at 3 µM; hit rate 1.5% among 360,000; AID 624466;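 active = inhibition above a per-plate cutoff, the mean inhibition of test compounds on that plate plus 3 SD, cut at about 49% in these data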;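 note: 0% = DMSO plus EC80 beta-PEA response and 100% = DMSO alone without agonist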
# Target sequence (Q96RJ0 whole entry, looked up): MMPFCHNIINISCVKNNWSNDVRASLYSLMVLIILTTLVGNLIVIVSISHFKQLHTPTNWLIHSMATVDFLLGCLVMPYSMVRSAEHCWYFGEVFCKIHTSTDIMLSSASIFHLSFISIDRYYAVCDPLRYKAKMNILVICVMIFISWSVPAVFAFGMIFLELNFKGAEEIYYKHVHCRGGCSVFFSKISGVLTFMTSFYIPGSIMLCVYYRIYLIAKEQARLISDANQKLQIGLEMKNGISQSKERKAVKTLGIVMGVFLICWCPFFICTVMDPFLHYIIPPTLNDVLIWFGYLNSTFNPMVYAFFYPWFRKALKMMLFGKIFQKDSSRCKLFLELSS
#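 Material: CHO RD-HGA16 cells bearing hTAAR1; compound dosing: one-point dosing, 3 µM nominal final; schedule: dye loading 75 min at 37 °C, then 30 min room temperature; measured by: calcium fluorescence with Fluo-8; control set: vehicle and agonist controls; replication: n of 1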
# CHO parental Ca – counter-screen for OX1R antagonists: effect in parental CHO cells; AID 463079; parental CHO-K1, ATP-induced calcium, Fluo-8 fluorescence; hit rate 0.63% among 330,000; inhibition, % at 5.6 µM;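 active = inhibition above that plate's mean sample inhibition plus 3 SD, cut at about 26% in these data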;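 note: 0% = ATP-challenged DMSO wells and 100% = DMSO wells without ATP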
#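 material = parental CHO cells | also added = ATP as calcium-mobilizing challenge | dosing = single point at 5.6 µM | detection = intracellular calcium via Fluo-8 no-wash fluorescent dye | read-out = % inhibition | benchmarks = low control ATP plus DMSO, high control DMSO only | repeats = one well per compound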
# TAAR1 agonist – human TAAR1 agonism. Q96RJ0. CHO RD-HGA16 TAAR1, Fluo-8 calcium fluorescence; vehicle wells 0%, saturating PEA agonist 100%. activation, % at 3 µM. hit rate 0.99% among 360,000. AID 624467;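 active = activation above the mean activation of all test compounds in the run plus 3 SD, cut at about 38% in these data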
#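 Repeats: no replicates (n 1) | Material: CHO-derived RD-HGA16 cells with stable Gα16 and human TAAR1 | Technique: Kinetic Fluo-8 calcium fluorescence | Schedule: 17-24 h seeding, 75 min 37 °C dye, 30 min RT | Evaluation: % activation from peak over basal fluorescence ratio, DMSO-to-PEA scaled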
# OX1R antag-1 – OX1R (human) antagonism; AID 485270; inhibition, % at 6.6 µM; hit rate 1.8% among 330,000; OX1R-expressing cells, FRET antagonist read-out; in the data active = inhibition mostly above about 38%, no sharp cut-off; inactive = mostly below about 40%;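 note: 0% = agonist challenge alone and 100% = reference antagonist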
# OX1R antag-2 – antagonists of human orexin 1 receptor; O43613; CHO/OX1R cells, Fluo-8 calcium fluorescence, orexin A; inhibition, % at 5 µM; hit rate 0.43% among 330,000; AID 434989;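 active = inhibition above its plate's threshold, mean inhibition of all tested compounds on the plate plus 3 SD, cut at about 37% in these data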;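 note: 0% = orexin A challenge wells and 100% = SB-334867-A antagonist wells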
# Active calls of the source: *; / = no result given.
SMILES,GPR7 antagonist,TAAR1 antag,CHO parental Ca,TAAR1 agonist,OX1R antag-1,OX1R antag-2
CC(C)NC(=O)C1Cc2c(-c3ccc(Cl)cc3)ccnc2O1 (stereo not given),/,-3,/,-1,/,/
O=S(=O)(NCc1csc(-c2cccnc2)n1)c1ccc2c(c1)OCCO2,-11,-18,-12,0,72*,-1
COc1ccc(N(CC(=O)NCCSCc2ccco2)S(=O)(=O)c2ccccc2)cc1,3,19,-12,10,28,-6
CC(C)(C)C1CCC(CN2C(Nc3ccccc3)=NC[C@@H]2Cc2ccccc2)CC1 (stereo not given in full),/,36,31,74*,3,51
O=C(c1ccccc1)c1coc2c1C(=O)c1ccccc1C2=O,-9,-27,-13,2,43,-20
CCNC(=S)NNC(=O)c1cc(-c2ccc(OC)cc2)nc2ccccc12,-10,11,-22,0,11,-22
O=C(OCCN(C1=NS(=O)(=O)c2ccccc21)c1ccc(Cl)cc1)c1ccco1,1,1,-16,2,44,-22
CC1(C)NC(=O)N(CC(=O)N2CCN(c3ccc([N+](=O)[O-])cc3)CC2)C1=O,/,1,-1,-2,22,-18
N/C(=N\c1nc2ccccc2o1)NC(=O)/C=C/c1ccccc1,-11,-26,-14,2,40*,-16
O=C(COc1ccc([N+](=O)[O-])cc1)N(Cc1ccccc1)Cc1ccccc1,31*,14,-8,0,35,-14
CCC1CCCCN1S(=O)(=O)c1ccc(C(=O)Nc2nnc(C3CC3)o2)cc1 (stereo not given),-1,-22,-17,3,21,-28
C=CCN1C(=O)c2n[nH]c(C(C)C)c2C1c1ccccc1 (stereo not given),/,6,/,-2,/,/
c1ccc(CCNCC2COc3ccccc3O2)cc1 (stereo not given),-5,4,-19,16,6,-19
CC1(C(=O)Nc2ccc3c(c2)OCCO3)CN(S(C)(=O)=O)CC(=O)N1CC(F)(F)F (stereo not given),/,-3,/,1,/,/
Cc1cc(C)cc(NC(=O)CSc2nnc(Cc3cccn3C)n2-c2ccc(F)cc2)c1,-8,-9,-17,2,18,-18
Cc1cc(C)n2nc(/C(C#N)=C/c3ccccn3)c(C#N)c2n1,-6,4,43*,2,28,-9
Cc1[nH]c2ccccc2c1/C=N/NC(N)=S,-5,-11,-4,4,-1,-1
O=C(CSc1ccc(-c2ccccc2)nn1)NCc1ccco1,-11,-14,-8,1,14,-13
O=C(N/N=C/c1ccc2c(c1)OCO2)c1ccc(COc2cccc3cccnc23)cc1,-12,49*,-10,15,29,-22
CCOC(=O)N(C)[C@H]1C[C@H]2c3[nH]c4ccccc4c3CCN2C(=O)[C@H]1[C@H](C)O,/,-19,/,3,/,/
CCCN1CNC(=S)N(c2ccc(C(=O)OCC)cc2)C1,-6,8,-14,2,17,-6
CS(=O)(=O)N(CC(=O)N1CCN(Cc2ccccc2)CC1)Cc1ccccc1,16*,-3,2,3,9,-4
O=C(NCCc1c[nH]c2ccccc12)OCCCCOC(=O)NCCc1c[nH]c2ccccc12,/,80*,31,16,61*,61*
[O-][n+]1cccc2c(Br)cc(Br)c(O)c21,-9,4,30*,6,44,13
O=S(=O)(Nc1ccccc1Cl)c1ccc(NS(=O)(=O)c2cccs2)cc1,5,8,1,38*,8,-5
SMILES,GPR7 antagonist,TAAR1 antag,CHO parental Ca,TAAR1 agonist,OX1R antag-1,OX1R antag-2
COc1cc2nc(N(CCCN(C)C)C(=O)c3ccc(S(=O)(=O)N4CCc5ccccc54)cc3)sc2cc1OC,/,-9,-14,40*,9,-18
c1coc(-c2nc3ccccc3nc2-c2ccco2)c1,-2,-3,-23,0,43*,-3
O=C(CN1CCCCC1)Nc1nc(-c2ccc(F)c(F)c2)cs1,-6,49*,1,13,13,-17
Cc1ccc(C(=O)N[C@H](C(=O)Nc2ccc(N3CCOCC3)cc2)C(C)C)cc1,/,-25,/,0,/,/
Cc1ccc(NC(=O)[C@@H]2CCCN2S(=O)(=O)c2ccc(Cl)cc2)cc1,/,-30,-9,0,48*,16
C[C@H](CO)N1C[C@H](C)[C@@H](CN(C)C(=O)Nc2ccccc2)Oc2c(NC(=O)Nc3ccccc3)cccc2C1=O,/,50*,-9,6,0,-16
NS(=O)(=O)c1ccc(NC(=O)COC(=O)CCCN2C(=O)c3cccc4cccc(c34)C2=O)cc1,/,27,-10,2,15,-13
CC(C)COP(=O)(OCC(C)C)C(Nc1ccccc1)c1ccc(F)cc1 (stereo not given),18*,32,-51,3,17,-22
CN(CC(=O)Nc1ccc(F)c(Cl)c1)S(=O)(=O)c1cccc2nsnc12,-1,25,3,11,33,0
OC(COc1ccc(Br)cc1)CN1CCC(Cc2ccccc2)CC1 (stereo not given),9,-12,-16,42*,11,-11
COC(=O)[C@]12C[C@H](CC(=O)NCCCCc3ccccc3)C(=O)N(Cc3ccccc3)C1=C[C@H](C1CCCC1)O[C@@H]2C,/,-15,/,0,/,/
COc1ccccc1-c1nc(-c2ccc(Br)o2)no1,-11,-24,-15,-2,55*,-25
N#Cc1c(NC(=O)CCn2cnc3ccccc3c2=O)oc(-c2ccccc2)c1-c1ccccc1,18*,-3,-22,4,25,-34
O=c1oc2c3c4c(cc2c(C(F)(F)F)c1CCN1CCOCC1)CCCN4CCC3,7,11,9,41*,4,14
C=CCN1C(c2cccc(C(F)(F)F)c2)=CS/C1=C(\C#N)c1nnc(N2CCOCC2)n1-c1ccccc1,/,9,/,6,/,/
COc1ccc(NC(=O)c2ccc3[nH]c(C)c(C)c3c2)c(OC)c1,7,0,-7,2,50*,19
N#CC1=C2SCC(O)(c3ccccc3)N2C(=O)CC1c1ccccc1 (stereo not given),17*,25,-20,11,16,-2
Cc1ccc(S(=O)(=O)Cc2ccc(C(=O)N3CCN(c4cccc(C)c4C)CC3)o2)cc1,6,-6,-1,-2,8,-33
Cc1ccc(Nc2ncccc2C(=O)NCc2cccs2)c(C)c1,2,12,-4,19,10,-7
O=C(COC(=O)c1ccco1)NCCc1ccc(Cl)cc1,/,-5,-2,1,7,-6
O=C(N/N=C/c1cc(Cl)cc([N+](=O)[O-])c1O)c1ccc2c(c1)OCO2,-7,-9,-10,1,56*,-5
CCCCCn1c(CNC(=O)c2cccs2)nc2ccccc21,-14,0,22,0,56*,7
O=C(COc1ccccc1F)Nc1ccccc1C(=O)NC1CC1,/,52*,-7,7,9,-6
CN1c2ccccc2SC2C(c3ccccc3)=NOC21 (stereo not given),/,-22,/,-3,/,/
CCCCCCn1c(=O)n2n(c1=O)C[C@]1(OC(=O)Nc3c(C)noc3C)CN(S(=O)(=O)c3ccc(C)cc3)C[C@]1(O)C2,/,17,/,10,/,/
COc1ccc(N(CC(=O)NCCC2=CCCCC2)S(=O)(=O)c2ccccc2)c(OC)c1,17,6,-37,-2,62*,-31
